Reference: ChEMBL document CHEMBL4627410, “Discovery of an Orally Active Small-Molecule Tumor Necrosis Factor-α Inhibitor” (J Med Chem, 2020)
Active and inactive are the calls of the source. No cut-off for these calls is given here.

What was measured:
Tumor necrosis factor [1] = target: T1, Tumor necrosis factor (Homo sapiens, UniProt P01375); assay: Binding affinity to recombinant TNFalpha (unknown origin) expressed in Escherichia coli BL21 (DE3) incubated for 10 mins by MST assay
Tumor necrosis factor [2] = target: T1, Tumor necrosis factor; assay: Binding affinity to recombinant TNFalpha (unknown origin) expressed in Escherichia coli BL21 (DE3) assessed as increase in TNF-alpha thermal stability by measuring tolerated temperature (reference value: 90 degC)
Mus musculus [3] = assay: Antiinflammatory activity in Balb/c mouse model of collagen-induced arthritis assessed as reduction in arthritic score at 25 to 50 mg/kg, ig for 2 weeks; format: functional, organism-based
Outline: (§1)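 Balb/c mice immunized intradermally at the tail base with bovine type II collagen emulsified 1:1 in complete Freund's adjuvant (1 mg/mL, 0.1 mL), with the same boost on day 14. Gavage dosing for 2 weeks; prednisone 5 mg/kg i.g. as reference. Non-immunized normal group included, n=10 per group. Outcomes: four-paw arthritis score, blinded, maximum 16. Spleen index = spleen weight/body weight. Serum cytokines by ELISA. Right hind limb fixed in 4% paraformaldehyde, decalcified 30 days in 12.5% EDTA pH 7.0, 6–8 μm H&E sections graded blindly 0–3.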

Mus musculus [4] = assay: Antiinflammatory activity in Balb/c mouse model of Imiquimod-induced psoriasis-like skin lesions assessed as reduction of serum IL6 level at 25 to 50 mg/kg, ig after 7 days by ELISA; format: functional, organism-based
Outline: (§2)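 Back skin shaved (5 cm × 4 cm) under isoflurane. Two days later, 5% imiquimod cream applied topically for 6 consecutive days; controls received base cream. Dosing by gavage, with prednisone 5 mg/kg as reference, n=10 per group. Erythema and scaling scored daily and blinded, 0–4. On day 7: spleen index, serum IL-1β and IL-6 by ELISA, and 3 µm H&E back-skin sections. Means ± SD.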

Mus musculus [5] = assay: Antiinflammatory activity in Balb/c mouse model of collagen-induced arthritis assessed as reduction in serum IL-1beta level at 25 to 50 mg/kg, ig for 2 weeks by ELISA; format: functional, organism-based; outline: as §1
Tumor necrosis factor [6] = target: T1, Tumor necrosis factor; assay: Binding affinity to recombinant TNFalpha (unknown origin) expressed in Escherichia coli BL21 (DE3) assessed as protection of TNF-alpha from protease mediated digestion at 2.5 to 20 uM
Outline: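 DARTS assay on TNF-α (His6-tagged, expressed in E. coli BL21(DE3) and purified by Ni-affinity, anion exchange and size exclusion). Protein was treated with compound, then digested with pronase for 30 min. Remaining TNF-α was read out.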

Mus musculus [7] = assay: Antiinflammatory activity in Balb/c mouse model of endotoxemia assessed as increase in mouse survival at 25 mg/kg, ig pre-treated 2 hrs before LPS injection and measured 12 to 96 hrs post LPS challenge; format: functional, organism-based
Outline: (§3)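 Endotoxemia induced with LPS 15 mg/kg i.p., n=10 per group; controls received saline i.p. Gavage dose given 2 h before LPS, then again at 12, 24, 48, 72 and 96 h. Survival followed daily for up to 2 weeks. Liver and lung fixed in 10% formalin and sections stained with H&E. Means ± SD.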

Tumor necrosis factor [8] = target: T1, Tumor necrosis factor; assay: Binding affinity to recombinant TNFalpha (unknown origin) expressed in Escherichia coli BL21 (DE3) assessed as increase in Kd for TNF-alpha-TNFR1 binding at 10 uM pe-incubated for 15 mins before TNFR1 addition and measured after 15 mins by MST assay relative to control
Outline: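 TNF-α (C-terminal His6, from E. coli BL21(DE3), purified by Ni-agarose, thrombin digest, anion exchange and size exclusion) at various concentrations was preincubated with 10 µM compound for 15 min at room temperature. The mix was added to an equal volume of RED-labelled TNFR1 in 20 mM HEPES pH 7.5, 0.05% Tween-20. MST was read at 22 °C (100% LED, 20% MST power) and KD was fitted.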

Mus musculus [9] = assay: Antiinflammatory activity in Balb/c mouse model of endotoxemia assessed as reduction in lung damage at 25 mg/kg, ig pre-treated 2 hrs before LPS injection and measured 12 to 96 hrs post LPS challenge by H and E staining based histopathological analysis; format: functional, organism-based; outline: as §3
Mus musculus [10] = assay: Antiinflammatory activity in Balb/c mouse model of Imiquimod-induced psoriasis-like skin lesions assessed as reduction of spleen index at 25 to 50 mg/kg, ig; format: functional, organism-based; outline: as §2
Mus musculus [11] = assay: Antiinflammatory activity in Balb/c mouse model of Imiquimod-induced psoriasis-like skin lesions assessed as reduction of histopathological changes at 25 to 50 mg/kg, ig by H and E staining based histopathological analysis; format: functional, organism-based; outline: as §2
Mus musculus [12] = assay: Antiinflammatory activity in Balb/c mouse model of collagen-induced arthritis assessed as increase in serum IL10 level at 25 to 50 mg/kg, ig for 2 weeks by ELISA; format: functional, organism-based; outline: as §1
[13] = target: T2, Tumor necrosis factor (Mus musculus) (UniProt P06804); assay: (§4) Inhibition of TNF-alpha in mouse RAW264.7 cells assessed as inhibition of LPS-induced IKBalpha phosphorylation at 5 to 20 uM pre-incubated for 12 hrs before LPS stimulation for 2 hrs by Western blot analysis; format: cell-based
T2 sequence (whole entry): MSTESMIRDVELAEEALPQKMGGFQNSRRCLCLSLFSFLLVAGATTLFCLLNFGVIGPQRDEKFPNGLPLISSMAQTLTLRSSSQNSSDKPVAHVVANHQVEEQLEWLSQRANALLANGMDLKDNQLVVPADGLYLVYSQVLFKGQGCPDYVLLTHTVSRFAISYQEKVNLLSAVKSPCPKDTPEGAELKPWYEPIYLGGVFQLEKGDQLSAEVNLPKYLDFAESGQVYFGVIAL
Outline: (§5)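 RAW264.7 cells (5×10^4 cells/mL) cultured overnight. Compound at 5, 10 or 20 µM for 12 h, then LPS 1 µg/mL for 2 h. Lysed in RIPA, protein equalized by BCA, run on 12% SDS-PAGE. Immunoblotted for IκBα and p-IκBα, ECL detection.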

Mus musculus [14] = assay: Antiinflammatory activity in Balb/c mouse model of collagen-induced arthritis assessed as reduction in spleen index at 25 to 50 mg/kg, ig for 2 weeks; format: functional, organism-based; outline: as §1
Mus musculus [15] = assay: Antiinflammatory activity in Balb/c mouse model of Imiquimod-induced psoriasis-like skin lesions assessed as decrease in adjusted scale scores consisting of erythema, epidermal acanthosis, and lesions thickness at 25 to 50 mg/kg, ig; format: functional, organism-based; outline: as §2
[16] = target: T2, Tumor necrosis factor (Mus musculus); assay: as §4; format: cell-based; outline: as §5; remark: listed apart in the source
Mus musculus [17] = assay: Antiinflammatory activity in Balb/c mouse model of collagen-induced arthritis assessed as reduction in serum IL6 level at 25 to 50 mg/kg, ig for 2 weeks by ELISA; format: functional, organism-based; outline: as §1
Mus musculus [18] = assay: Antiinflammatory activity in Balb/c mouse assessed as inhibition of LPS-induced IL6 production at 25 to 50 mg/kg, po pre-treated 90 mins before LPS injection and measured after 4 hrs by sandwich ELISA; format: functional, organism-based
Outline: (§6)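 Male Balb/c mice, 7–8 weeks old, randomized into control, LPS and two dose groups. Oral dosing 90 min before LPS (1.5 mg/kg, i.p.). Serum taken from clotted blood 4 h after LPS and stored at -80 °C. IL-1β and IL-6 measured by sandwich ELISA. At least six mice per group, each sample run in duplicate.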

[19] = Toxicity in mouse RAW264.7 cells at 5 to 20 uM; format: cell-based
Mus musculus [20] = assay: Antiinflammatory activity in Balb/c mouse model of endotoxemia assessed as reduction in liver damage at 25 mg/kg, ig pre-treated 2 hrs before LPS injection and measured 12 to 96 hrs post LPS challenge by H and E staining based histopathological analysis; format: functional, organism-based; outline: as §3
Mus musculus [21] = assay: Antiinflammatory activity in Balb/c mouse model of collagen-induced arthritis assessed as reduction in degree of cartilage and bone destruction and inflammation at 25 to 50 mg/kg, ig for 2 weeks by H and E staining based histopathological analysis; format: functional, organism-based; outline: as §1
Tumor necrosis factor [22] = target: T1, Tumor necrosis factor; assay: Binding affinity to recombinant TNFalpha (unknown origin) expressed in Escherichia coli BL21 (DE3) assessed as inhibition of TNFR1 binding to immobilized TNF-alpha pre-incubated with TNFR1 for 20 mins followed by TNFalpha addition and measured after 120 mins by ELISA
Mus musculus [23] = assay: Antiinflammatory activity in Balb/c mouse assessed as inhibition of LPS-induced IL1-beta production at 25 to 50 mg/kg, po pre-treated 90 mins before LPS injection and measured after 4 hrs by sandwich ELISA; format: functional, organism-based; outline: as §6
Mus musculus [24] = assay: Antiinflammatory activity in Balb/c mouse model of Imiquimod-induced psoriasis-like skin lesions assessed as inhibition of inflammation at 25 to 50 mg/kg, ig; format: functional, organism-based; outline: as §2
Mus musculus [25] = assay: Antiinflammatory activity in Balb/c mouse model of collagen-induced arthritis assessed as reduction in serum IFNgamma level at 25 to 50 mg/kg, ig for 2 weeks by ELISA; format: functional, organism-based; outline: as §1
[26] = target: T2, Tumor necrosis factor (Mus musculus); assay: Inhibition of TNF-alpha in mouse RAW264.7 cells assessed as inhibition of NFkappB/p65 nuclear translocation at 5 to 20 uM by DAPI staining based microscopy; format: cell-based
Outline: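 RAW264.7 cells grown to 50–70% confluence in glass chambers. Pretreated 12 h with DMSO or compound, then TNF-α 10 ng/mL for 2 h. Fixed in 4% paraformaldehyde, permeabilized with 0.25% Triton X-100, blocked with BSA. Stained with anti-p65 (1:1000, 4 °C overnight), fluorescent secondary (1:500) and DAPI nuclear stain. Imaged by fluorescence microscopy.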

Mus musculus [27] = assay: Antiinflammatory activity in Balb/c mouse model of endotoxemia assessed as reduction in emergence of hemorrhagic necrosis at 25 mg/kg, ig pre-treated 2 hrs before LPS injection and measured 12 to 96 hrs post LPS challenge by H and E staining based histopathological analysis; format: functional, organism-based; outline: as §3
Mus musculus [28] = assay: Antiinflammatory activity in Balb/c mouse model of Imiquimod-induced psoriasis-like skin lesions assessed as reduction of serum IL-1beta level at 25 to 50 mg/kg, ig by ELISA; format: functional, organism-based; outline: as §2
Mus musculus [29] = assay: Antiinflammatory activity in Balb/c mouse model of collagen-induced arthritis assessed as reduction in degree of cartilage and bone destruction and inflammation at 5 mg/kg, ig for 2 weeks by H and E staining based histopathological analysis; format: functional, organism-based; outline: as §1
Mus musculus [30] = assay: Antiinflammatory activity in Balb/c mouse model of Imiquimod-induced psoriasis-like skin lesions assessed as reduction of serum IL-1beta level at 5 mg/kg, ig by ELISA; format: functional, organism-based; outline: as §2
Mus musculus [31] = assay: Antiinflammatory activity in Balb/c mouse model of Imiquimod-induced psoriasis-like skin lesions assessed as reduction of serum IL6 level at 5 mg/kg, ig by ELISA; format: functional, organism-based; outline: as §2

T1 sequence (P01375 whole entry): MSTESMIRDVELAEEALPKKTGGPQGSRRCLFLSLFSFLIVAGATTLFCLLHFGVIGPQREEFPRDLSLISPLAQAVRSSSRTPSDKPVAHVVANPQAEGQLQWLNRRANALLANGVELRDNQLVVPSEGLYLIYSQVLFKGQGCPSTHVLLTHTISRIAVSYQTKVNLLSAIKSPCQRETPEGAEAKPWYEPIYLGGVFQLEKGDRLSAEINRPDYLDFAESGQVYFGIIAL

Compound: O=c1c([C@H]2NCCc3c2[nH]c2ccccc32)c(O)[nH]c(=S)n1-c1ccc2ccccc2c1
- Kd (Tumor necrosis factor [1]): Not Active

Compound: Cn1c(SCC(=O)N2CC(=O)Nc3cc(C(F)(F)F)ccc32)nnc1-c1ccccc1Cl
- Kd (Tumor necrosis factor [1]): Not Active

Compound: O=c1c([C@H]2NCCc3c2[nH]c2ccccc32)c(O)[nH]c(=S)n1Cc1ccc(F)cc1
- Kd (Tumor necrosis factor [1]): Not Active

Compound: O=C1C[C@H](Nc2ncnc3[nH]cnc23)CN1Cc1ccccc1
- T (Tumor necrosis factor [2]): 94 °C
- Activity (Mus musculus [3]): Active
- Activity (Mus musculus [4]): Dose-dependent effect
- Activity (Mus musculus [5]): Dose-dependent effect
- Activity (Tumor necrosis factor [6]): Dose-dependent effect
- Activity (Mus musculus [7]): Active
- fold change (FC) (Tumor necrosis factor [8]): 18
- Activity (Mus musculus [9]): Active
- Activity (Mus musculus [10]): Active
- Activity (Mus musculus [11]): Active
- Activity (Mus musculus [12]): Dose-dependent effect
- inhibition [13]: Dose-dependent effect
- Activity (Mus musculus [14]): Active
- Activity (Mus musculus [15]): Active
- inhibition [16]: Active
- Activity (Mus musculus [17]): Dose-dependent effect
- inhibition (Mus musculus [18]): Active
- Kd (Tumor necrosis factor [1]; read-out: Kd): 82.1 µM
- IC50 [19]: > 100 µM
- Activity (Mus musculus [20]): Active
- Activity (Mus musculus [21]): Active
- IC50 (Tumor necrosis factor [22]): 0.109 µM
- inhibition (Mus musculus [23]): Active
- Activity (Mus musculus [24]): Active
- Activity (Mus musculus [25]): Dose-dependent effect
- inhibition [26]: Active
- Activity (Mus musculus [27]): Active
- Activity (Mus musculus [28]): Dose-dependent effect

Compound: Cc1cc(C)cc(-n2c(O)c([C@H]3NCCc4c3[nH]c3ccccc43)c(O)nc2=S)c1
- Kd (Tumor necrosis factor [1]): Not Active

Compound: CC1CCc2c([nH]c3ccccc23)[C@H]1c1c(O)nc2n(c1=O)CCS2 (some centres not stated)
- Kd (Tumor necrosis factor [1]): Not Active

Compound: C[C@]12C=CC(=O)C=C1CC[C@@H]1[C@@H]2C(=O)C[C@@]2(C)[C@H]1CC[C@]2(O)C(=O)CO
- Activity (Mus musculus [29]): Active
- Activity (Mus musculus [30]): Active
- Activity (Mus musculus [31]): Active

Compound: O=C(CCc1ccccc1)[C@H]1Cc2[nH]cnc2CN1C(=O)c1cccs1
- Kd (Tumor necrosis factor [1]): Not Active
